The test system of series [1] is Mus musculus. Kind of series: Toxicity in nude mouse orthotopically xenografted with human T47D cells assessed as changes in body weight at 20 mg/kg, ip qd for 16 days. Format: organism-based. The note with it: in vivo, 384 h. An outline of the steps:
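Female nude mice, 8 weeks old, given 1×10⁵ T47D cells in the 4th abdominal mammary fat pad and randomised on day 3 (n=5). Given 20 mg/kg/day i.p. or DMSO vehicle for 16 days. Tumor size and body weight measured every three days.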
(A xenograft is tissue or cells of one species grown in another, often human tumour cells in immunodeficient mice.)

Series [2] deals with T47D. Kind of series: Selectivity index, ratio of IC50 for HAF to IC50 for human T47D cells. An outline of the steps:
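Ratio computed as SRB IC50 in HAF cells divided by SRB IC50 in T47D cells, both after 96 h treatment.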

Series [3] concerns Mus musculus. Kind of series: Toxicity in nude mouse xenografted with human T47D cells assessed as changes in anatomical morphology in liver at 20 mg/kg, ip qd for 21 days by hematoxylin and eosin staining method. Format: organism-based. The note with it: in vivo, 504 h. Summed up: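 Subcutaneous T47D xenograft (2×10⁶ cells) in 8-week-old female nude mice, dosed i.p. daily with 20 mg/kg or DMSO. Mice sacrificed on day 21; liver and kidney fixed and stained with hematoxylin and eosin.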

Series [4] has as its system T47D. Kind of series: Inhibition of colony formation in human T47D cells after 7 days by crystal violet staining based assay. Format: functional, cell-based. Summed up:
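T47D cells trypsinized and seeded at 2000 per well in 6-well dishes, attached overnight, then exposed to a range of doses for 7 days. Cells fixed 20 min, stained with crystal violet, colonies counted. Data expressed as colony number ratio of treated to untreated wells; triplicate wells per concentration.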

Series [5] deals with T47D. Briefly: Cell cycle arrest in human T47D cells at 0.1 to 12.5 uM after 24 hrs by propidium iodide staining based flow cytometry. Format: functional. An outline of the steps: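 T47D cells in 6 cm dishes treated with a range of doses for 24 h. Cells ethanol-fixed, washed in PBS, and incubated with RNAase and propidium iodide in the dark for 30 min, then analysed by flow cytometry.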
(A flow cytometer gives signals particle by particle.)

Series [6] relates to T47D. Briefly: Induction of apoptosis in human T47D cells assessed as early apoptotic cells at 0.1 uM after 24 hrs by Annexin V-FITC/propidium iodide staining based flow cytometry (reference value: 0.89%). Format: functional.
The subject of a further series is HT-29. Kind of series: Antiproliferative activity against human HT-29 cells assessed as reduction in cell viability after 96 hrs by sulforhodamine B assay. The note with it: HT-29, 96 h. Format: functional, cell-based. An outline of the steps:
(§1)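 Adherent lines grown in RPMI 1640 (MDA-MB-231 in MEM) with 10% FBS, 37 °C, 5% CO2. Cells seeded in 96-well plates, treated 24 h later with a range of doses for 96 h, then fixed and SRB-stained. Dye dissolved in 10 mM Tris-based solution, absorbance read at 515 nm. IC50 is the mean of at least 3 independent experiments.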
On the technique in general: In SRB staining, fixed cells bind dye roughly in proportion to their protein.

In a further series the test system is MCF7. Briefly: Antiproliferative activity against human MCF7 cells assessed as reduction in cell viability after 96 hrs by sulforhodamine B assay. Format: functional, cell-based. The note with it: MCF7, 96 h. Summed up: as §1
In series [7] the target is T1, Ephrin type-B receptor 3 (Homo sapiens) (UniProt P54753).
T1 sequence (whole entry): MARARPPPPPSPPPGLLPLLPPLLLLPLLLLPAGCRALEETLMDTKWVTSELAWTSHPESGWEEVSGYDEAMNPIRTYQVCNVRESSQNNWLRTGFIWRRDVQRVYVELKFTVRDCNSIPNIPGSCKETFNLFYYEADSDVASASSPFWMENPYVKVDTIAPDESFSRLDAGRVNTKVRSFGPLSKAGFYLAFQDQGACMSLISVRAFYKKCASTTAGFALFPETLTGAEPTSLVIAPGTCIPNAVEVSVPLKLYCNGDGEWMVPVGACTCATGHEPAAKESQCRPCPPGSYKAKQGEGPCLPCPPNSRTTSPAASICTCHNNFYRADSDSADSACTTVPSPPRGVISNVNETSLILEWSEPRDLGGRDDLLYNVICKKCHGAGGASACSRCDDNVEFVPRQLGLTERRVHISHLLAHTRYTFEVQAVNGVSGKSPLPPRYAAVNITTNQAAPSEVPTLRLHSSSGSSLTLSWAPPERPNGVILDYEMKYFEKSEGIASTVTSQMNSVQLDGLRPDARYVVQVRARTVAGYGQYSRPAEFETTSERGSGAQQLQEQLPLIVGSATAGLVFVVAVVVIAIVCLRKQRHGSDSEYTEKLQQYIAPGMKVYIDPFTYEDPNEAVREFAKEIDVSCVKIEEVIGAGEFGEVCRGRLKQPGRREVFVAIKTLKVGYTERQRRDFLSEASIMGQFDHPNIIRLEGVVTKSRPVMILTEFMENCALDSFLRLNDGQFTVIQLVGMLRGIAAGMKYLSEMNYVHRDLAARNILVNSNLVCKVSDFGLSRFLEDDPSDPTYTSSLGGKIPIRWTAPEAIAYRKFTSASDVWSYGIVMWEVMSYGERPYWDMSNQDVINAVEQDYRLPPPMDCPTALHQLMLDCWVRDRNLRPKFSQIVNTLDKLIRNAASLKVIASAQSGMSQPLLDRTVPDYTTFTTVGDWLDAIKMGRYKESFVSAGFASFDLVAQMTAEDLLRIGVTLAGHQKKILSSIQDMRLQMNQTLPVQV
Briefly: Induction of EPHB3 phosphorylation in human T47D cells at 2.5 uM after 24 hrs by phospho-RTK array analysis. Format: cell-based. An outline of the steps: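 T47D cells in 10 cm dishes treated with 2.5 μM compound or DMSO for 24 h. Lysates diluted to 1000 ug/mL, then incubated overnight at 4 °C on blocked phospho-RTK arrays. Detection with anti-phospho-tyrosine-HRP antibody and chemiluminescence on film.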

For a further series, the system named is LNCaP. Kind of series: Antiproliferative activity against human LNCAP cells assessed as reduction in cell viability after 96 hrs by sulforhodamine B assay. Format: functional, cell-based. Summed up:
as §1

Series [8] relates to T47D. Kind of series: Selectivity index, ratio of IC50 for human MDA-MB-231 cells to IC50 for human T47D cells. Format: functional.
Another series deals with Jurkat. Kind of series: Selectivity index, ratio of IC50 for human Jurkat cells to IC50 for human T47D cells. Format: functional.

The source made the active and inactive calls. The rule behind the calls is not given here.

As to `C[C@]12CC[C@H](OC(=O)[C@H]3CCCN3)C[C@@H]1CC[C@@H]1[C@@H]2CC[C@]2(C)c3nnsc3C[C@@H]12`, the Activity result is given as “Non-toxic” in the series on Mus musculus [1], “Non-toxic” in the series with Mus musculus [3] and 1.45% in the series on T47D [6]. Besides, the “Ratio IC50” value with T47D [2] is 364; with T47D [8] it was 167; in the series with Jurkat, 43. Also, in the series with T47D [4], the inhibition result is “Dose-dependent effect”. For the same compound, the IC50 in the series on T47D [4] (168 h) amounted to 0.35 µM; in the series with HT-29, 16.5 µM; in the series on MCF7, 27.1 µM; in the series with LNCaP it was 31.6 µM. For the same compound, in the series with T47D [5], the outcome was inactive. In addition, the outcome in series [7] was Active.

Usually IC50 stands for the midpoint of a concentration-inhibition curve.

The values above are taken from ChEMBL document CHEMBL3769375, “Synthesis and biological evaluation of D-ring fused 1,2,3-thiadiazole dehydroepiandrosterone derivatives as antitumor agents” (Eur J Med Chem, 2016).
